Source: ChEMBL document CHEMBL1165857, “Novel 3-alkanoyl/aroyl/heteroaroyl-2H-chromene-2-thiones: synthesis and evaluation of their antioxidant activities” (Eur J Med Chem, 2010)
Values after ≈ are worked out from the molar mass of the structure shown.

Key:
[1] = tested on: Radical scavenging activity; assay: Antioxidant activity assessed as DPPH radical scavenging activity; format: functional
Outline: (§1)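 DPPH (100 μM) in absolute methanol, compounds at 0–1000 μg/mL, in triplicate. After 30 min in the dark at room temperature, absorbance read at 515 nm against a blank. Percent decoloration taken relative to a methanol-treated control with DPPH and no sample; IC50 calculated in μg/mL.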

[2] = Protective index against GS radical-induced curcumin depletion at 10 ug/ml irradiated at 100 Gy
Outline: (§2)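 Reaction solution: 20 μM curcumin and 15 mM GSH in 60% methanol, with sample at 10 μg/mL. Control had no sample. Solutions were γ-irradiated to generate GS• radicals; doses up to 250 Gy, with PI reported at 100 Gy. Curcumin depletion followed by absorbance at 425 nm against a blank. Protective index (%) derived from depletion with versus without sample.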

[3] = DPPH radical scavenging activity assessed as ascorbic acid equivalent antioxidant capacity; format: functional
Outline: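 DPPH IC50 determined as above (100 μM DPPH in methanol, 30 min dark, room temperature, 515 nm). AEAC in mg ascorbic acid/g sample calculated as IC50(ascorbate)/IC50(sample) × 1000.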

[4] = Antioxidant activity assessed as inhibition of glutathione-induced curcumin depletion at 10 ug/ml; format: functional; outline: as §2
[5] = tested on: Radical scavenging activity; assay: Antioxidant activity assessed as DPPH radical scavenging activity at 250 ug/ml; format: functional; outline: as §1

| Compound | IC50 [1] [µg/mL] | PI [2] [%] | Activity [3] [mg/g] | INH [4] [µM] | Activity [5] [%] |
| --- | --- | --- | --- | --- | --- |
| COc1cccc2cc(C(=O)c3ccc(Cl)cc3)c(=S)oc12 | 95.57 (≈ 289 µM) | 25.2 | 40 |  |  |
| O=C(c1ccc(Cl)cc1)c1cc2cc(Br)ccc2oc1=S | 850.41 (≈ 2240 µM) |  |  |  |  |
| Cc1ccc(C(=O)c2cc3ccccc3oc2=S)cc1 | 551.57 (≈ 1970 µM) |  |  |  |  |
| COc1cccc2cc(C(=O)c3ccccc3)c(=S)oc12 | 98.72 (≈ 333 µM) | 10.9 | 38.7 |  |  |
| COc1cccc2cc(C(=O)c3ccc(C)cc3)c(=S)oc12 | 233.71 (≈ 753 µM) | 3.65 | 16.4 |  |  |
| COc1cccc2cc(C(=O)c3cccs3)c(=S)oc12 | 31.2 (≈ 103 µM) | 56.9 | 121 | 2.41 |  |
| COc1cccc2cc(C(C)=O)c(=S)oc12 | 358.67 (≈ 1530 µM) |  |  |  |  |
| CC(=O)c1cc2ccccc2oc1=S | 35.01 (≈ 171 µM) | 45.8 | 111 | 3.27 |  |
| O=C(c1ccc(Cl)cc1)c1cc2ccccc2oc1=S | 537.58 (≈ 1790 µM) |  |  |  |  |
| COc1ccc(C(=O)c2cc3ccccc3oc2=S)cc1 | 1579.25 (≈ 5330 µM) |  |  |  | 6.41 |
| COc1ccc(C(=O)c2cc3cc(Br)ccc3oc2=S)cc1 | 1112.83 (≈ 2970 µM) |  |  |  |  |
| COc1ccc(C(=O)c2cc3cccc(OC)c3oc2=S)cc1 | 603.43 (≈ 1850 µM) |  |  |  |  |
